Reference: ChEMBL document CHEMBL1212734, “In vitro pharmacodynamics of levofloxacin and other aerosolized antibiotics under multiple conditions relevant to chronic pulmonary infection in cystic fibrosis” (2010)
≈ marks a conversion by molar mass, not a printed value.

Key:
Assay type in all cases: functional
Pseudomonas aeruginosa [1] = test: Antibacterial activity against Pseudomonas aeruginosa PA899 by broth dilution method
Summary of the method: (§1)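 Broth microdilution MIC per CLSI reference method; twofold serial dilutions in cation-adjusted Mueller-Hinton broth. […] Endpoint read by OD600 and confirmed visually.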

Pseudomonas aeruginosa [2] = test: Antibacterial activity against Pseudomonas aeruginosa PA881 assessed as time required for reduction of bacterial load to 3 log CFU/ml at 0.6 mg/ml up to 48 hrs by time-kill assay
Summary of the method: (§2)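 Overnight cultures were diluted and grown at 37°C to OD600 ≈0.3, then set at 5 × 10^5–1 × 10^6 CFU/ml in 10 ml CAMHB. Drug was added at 0.2, 0.6 or 2.0 mg/ml, and cultures were shaken at 37°C. Samples taken at 0, 0.5, 1, 2, 4, 8 and 24 h were washed twice in CAMHB, diluted in saline and plated on Mueller-Hinton agar. Plates were incubated up to 48 h before colony counting.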

Pseudomonas aeruginosa [3] = test: Antibacterial activity against Pseudomonas aeruginosa PA880 by broth dilution method; summary of the method: as §1
Pseudomonas aeruginosa [4] = test: Antibacterial activity against Pseudomonas aeruginosa PA1054 by broth dilution method; summary of the method: as §1
Pseudomonas aeruginosa [5] = test: Antibacterial activity against Pseudomonas aeruginosa PA5043 by broth dilution method; summary of the method: as §1
Pseudomonas aeruginosa [6] = test: Antibacterial activity against Pseudomonas aeruginosa PA861 assessed as time required for reduction of bacterial load to 3 log CFU/ml at 2 mg/ml up to 48 hrs by time-kill assay; summary of the method: as §2
Pseudomonas aeruginosa [7] = test: Antibacterial activity against Pseudomonas aeruginosa PA5043 assessed as time required for reduction of bacterial load to 3 log CFU/ml at 0.6 mg/ml up to 48 hrs by time-kill assay; summary of the method: as §2
Pseudomonas aeruginosa [8] = test: Antibacterial activity against Pseudomonas aeruginosa PA899 assessed as time required for reduction of bacterial load to 3 log CFU/ml at 2 mg/ml up to 48 hrs by time-kill assay; summary of the method: as §2
Pseudomonas aeruginosa [9] = test: Antibacterial activity against Pseudomonas aeruginosa PA1042 by broth dilution method; summary of the method: as §1
Pseudomonas aeruginosa [10] = test: Antibacterial activity against Pseudomonas aeruginosa PA1054 assessed as time required for reduction of bacterial load to 3 log CFU/ml at 0.2 mg/ml up to 48 hrs by time-kill assay; summary of the method: as §2
Pseudomonas aeruginosa [11] = test: Antibacterial activity against Pseudomonas aeruginosa ATCC 27853 assessed as time required for reduction of bacterial load to 3 log CFU/ml at 2 mg/ml up to 48 hrs by time-kill assay
Pseudomonas aeruginosa [12] = test: Antibacterial activity against Pseudomonas aeruginosa PA5063 by broth dilution method; summary of the method: as §1
Pseudomonas aeruginosa [13] = test: Antibacterial activity against Pseudomonas aeruginosa PA5020 assessed as time required for reduction of bacterial load to 3 log CFU/ml at 2 mg/ml up to 48 hrs by time-kill assay; summary of the method: as §2
Pseudomonas aeruginosa [14] = test: Antibacterial activity against Pseudomonas aeruginosa PA1054 assessed as time required for reduction of bacterial load to 3 log CFU/ml at 0.6 mg/ml up to 48 hrs by time-kill assay; summary of the method: as §2
Pseudomonas aeruginosa [15] = test: Antibacterial activity against Pseudomonas aeruginosa PA881 by broth dilution method; summary of the method: as §1
Pseudomonas aeruginosa [16] = test: Antibacterial activity against Pseudomonas aeruginosa PA1042 assessed as time required for reduction of bacterial load to 3 log CFU/ml at 2 mg/ml up to 48 hrs by time-kill assay; summary of the method: as §2
Pseudomonas aeruginosa [17] = test: Antibacterial activity against Pseudomonas aeruginosa PA1042 assessed as time required for reduction of bacterial load to 3 log CFU/ml at 0.2 mg/ml up to 48 hrs by time-kill assay; summary of the method: as §2
[18] = tested on: Stenotrophomonas maltophilia; test: Antibacterial activity against Stenotrophomonas maltophilia by broth dilution method
Pseudomonas aeruginosa [19] = test: Antibacterial activity against Pseudomonas aeruginosa PA1036 assessed as time required for reduction of bacterial load to 3 log CFU/ml at 0.2 mg/ml up to 48 hrs by time-kill assay; summary of the method: as §2
Pseudomonas aeruginosa [20] = test: Antibacterial activity against Pseudomonas aeruginosa PA881 assessed as time required for reduction of bacterial load to 3 log CFU/ml at 2 mg/ml up to 48 hrs by time-kill assay; summary of the method: as §2
Pseudomonas aeruginosa [21] = test: Antibacterial activity against Pseudomonas aeruginosa PA1042 assessed as time required for reduction of bacterial load to 3 log CFU/ml at 0.6 mg/ml up to 48 hrs by time-kill assay; summary of the method: as §2
Pseudomonas aeruginosa [22] = test: Antibacterial activity against Pseudomonas aeruginosa PA880 assessed as time required for reduction of bacterial load to 3 log CFU/ml at 0.6 mg/ml up to 48 hrs by time-kill assay; summary of the method: as §2
Pseudomonas aeruginosa [23] = test: Antibacterial activity against Pseudomonas aeruginosa PA5043 assessed as time required for reduction of bacterial load to 3 log CFU/ml at 2 mg/ml up to 48 hrs by time-kill assay; summary of the method: as §2
Pseudomonas aeruginosa [24] = test: Antibacterial activity against Pseudomonas aeruginosa PA1042 assessed as inhibition of biofilm formation by microtiter plate reader assay
Summary of the method: (§3)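 Biofilms of cystic fibrosis P. aeruginosa isolates were grown and tested by a previously described method. The endpoint was the biofilm inhibitory concentration, the drug level that prevents biofilm cell growth, compared against planktonic broth-microdilution MICs.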

Pseudomonas aeruginosa [25] = test: Antibacterial activity against Pseudomonas aeruginosa ATCC 27853 by broth dilution method; summary of the method: as §1
Pseudomonas aeruginosa [26] = test: Antibacterial activity against Pseudomonas aeruginosa PA5043 assessed as inhibition of biofilm formation by microtiter plate reader assay; summary of the method: as §3
Pseudomonas aeruginosa [27] = test: Antibacterial activity against Pseudomonas aeruginosa PA1036 by broth dilution method; summary of the method: as §1
Pseudomonas aeruginosa [28] = test: Antibacterial activity against Pseudomonas aeruginosa PA876 by broth dilution method; summary of the method: as §1
Pseudomonas aeruginosa [29] = test: Antibacterial activity against Pseudomonas aeruginosa PA5020 by broth dilution method
Pseudomonas aeruginosa [30] = test: Antibacterial activity against Pseudomonas aeruginosa PA1022 by broth dilution method
Burkholderia cepacia = test: Antibacterial activity against Burkholderia cepacia clinical isolates by broth dilution method
Pseudomonas aeruginosa [31] = test: Antibacterial activity against Pseudomonas aeruginosa PAM1032 overexpressing multidrug efflux pump MexAB-OprM by broth dilution method

SMILES	MIC (Pseudomonas aeruginosa [1]) [µg/mL]	Time (Pseudomonas aeruginosa [2])	MIC (Pseudomonas aeruginosa [4]) [µg/mL]	Time (Pseudomonas aeruginosa [6])	Time (Pseudomonas aeruginosa [7])	Time (Pseudomonas aeruginosa [8])	Time (Pseudomonas aeruginosa [10])	Time (Pseudomonas aeruginosa [11])	MIC (Pseudomonas aeruginosa [12]) [µg/mL]	Time (Pseudomonas aeruginosa [13]) [h]	Time (Pseudomonas aeruginosa [14])	MIC50 (Pseudomonas aeruginosa [15]) [µg/mL]	Time (Pseudomonas aeruginosa [16])	Time (Pseudomonas aeruginosa [17])	MIC50 [18] [µg/mL]	MIC90 [18] [µg/mL]	Time (Pseudomonas aeruginosa [19])	Time (Pseudomonas aeruginosa [20])	Time (Pseudomonas aeruginosa [21])	Time (Pseudomonas aeruginosa [22])	also measured
C[C@H]1[C@H](NC(=O)/C(=N\OC(C)(C)C(=O)O)c2csc(N)n2)C(=O)N1S(=O)(=O)O [AZTREONAM]	8 (≈ 18.4 µM)	8 h	8 (≈ 18.4 µM)	24 h	2 h	24 h	24 h	24 h	8 (≈ 18.4 µM)	24	24 h	2 (≈ 4.59 µM)	2 h	8 h	> 128	> 128	>24 h	8 h	4 h	4 h	MIC (Pseudomonas aeruginosa [3]): 0.5 µg/mL (≈ 1.15 µM); MIC (Pseudomonas aeruginosa [5]): 1 µg/mL (≈ 2.3 µM); MIC (Pseudomonas aeruginosa [9]): 0.5 µg/mL (≈ 1.15 µM); Time (Pseudomonas aeruginosa [23]): 2 h; BBC (Pseudomonas aeruginosa [24]): >8 µg/mL; MIC (Pseudomonas aeruginosa [25]): 4 µg/mL (≈ 9.19 µM); BBC (Pseudomonas aeruginosa [26]): >64 µg/mL; MIC (Pseudomonas aeruginosa [27]): 32 µg/mL (≈ 73.5 µM); MIC90 (Pseudomonas aeruginosa [28]): > 128 µg/mL; MIC (Pseudomonas aeruginosa [29]): 64 µg/mL (≈ 147 µM); MIC (Pseudomonas aeruginosa [30]): 16 µg/mL (≈ 36.7 µM)
C[C@H]1COc2c(N3CCN(C)CC3)c(F)cc3c(=O)c(C(=O)O)cn1c23.C[C@H]1COc2c(N3CCN(C)CC3)c(F)cc3c(=O)c(C(=O)O)cn1c23.O [LEVOFLOXACIN]	0.5	<=0.5 hr	0.5	<=0.5 hr	<=0.5 hr	<=0.5 hr	<=0.5 hr	<=0.5 hr	0.5	2	<=0.5 hr	4	<=0.5 hr	<=0.5 hr	2	8	<=0.5 hr	<=0.5 hr	<=0.5 hr	<=0.5 hr	MIC50 (Burkholderia cepacia): 4 µg/mL; MIC90 (Burkholderia cepacia): 32 µg/mL; Time (Pseudomonas aeruginosa [23]): <=0.5 hr; BBC (Pseudomonas aeruginosa [24]): 1 µg/mL; BBC (Pseudomonas aeruginosa [26]): 1 µg/mL; MIC (Pseudomonas aeruginosa [27]): 8 µg/mL; MIC90 (Pseudomonas aeruginosa [28]): 8 µg/mL; MIC (Pseudomonas aeruginosa [29]): 16 µg/mL
NC[C@H]1O[C@H](O[C@H]2[C@H](O)[C@@H](O[C@H]3O[C@H](CO)[C@@H](O)[C@H](N)[C@H]3O)[C@H](N)C[C@@H]2N)[C@H](N)C[C@@H]1O [TOBRAMYCIN]	0.25 (≈ 0.535 µM)	<=0.5 hr	0.25 (≈ 0.535 µM)	4 h	1 h	<=0.5 hr	<=0.5 hr	<=0.5 hr	0.25 (≈ 0.535 µM)	2	<=0.5 hr	2 (≈ 4.28 µM)	<=0.5 hr	1 h	> 32	> 32	<=0.5 hr	<=0.5 hr	1 h	<=0.5 hr	MIC (Pseudomonas aeruginosa [31]): 0.25 µg/mL (≈ 0.535 µM); MIC (Pseudomonas aeruginosa [3]): 1 µg/mL (≈ 2.14 µM); MIC (Pseudomonas aeruginosa [5]): 8 µg/mL (≈ 17.1 µM); MIC50 (Burkholderia cepacia): > 32 µg/mL; MIC90 (Burkholderia cepacia): > 32 µg/mL; MIC (Pseudomonas aeruginosa [9]): 0.5 µg/mL (≈ 1.07 µM); Time (Pseudomonas aeruginosa [23]): 1 h; BBC (Pseudomonas aeruginosa [24]): 1 µg/mL; MIC (Pseudomonas aeruginosa [25]): 0.25 µg/mL (≈ 0.535 µM); BBC (Pseudomonas aeruginosa [26]): 8 µg/mL; MIC (Pseudomonas aeruginosa [27]): 1 µg/mL (≈ 2.14 µM); MIC90 (Pseudomonas aeruginosa [28]): 32 µg/mL (≈ 68.4 µM); MIC (Pseudomonas aeruginosa [29]): 8 µg/mL (≈ 17.1 µM); MIC (Pseudomonas aeruginosa [30]): > 32 µg/mL
